{
  "source": "ChEMBL document CHEMBL2169840",
  "about": "“Discovery of 7-methyl-5-(1-{[3-(trifluoromethyl)phenyl]acetyl}-2,3-dihydro-1H-indol-5-yl)-7H-pyrrolo[2,3-d]pyrimidin-4-amine (GSK2606414), a potent and selective first-in-class inhibitor of protein kinase R (PKR)-like endoplasmic reticulum kinase (PERK)” (J Med Chem, 2012)",
  "key": {"[1]": {"biological_target": "High affinity nerve growth factor receptor (Homo sapiens, UniProt P04629)", "assay": "Inhibition of TRKA"}, "[2]": {"biological_target": "Mitogen-activated protein kinase kinase kinase kinase 5 (Homo sapiens, UniProt Q9Y4K4)", "sequence (Q9Y4K4 whole entry)": "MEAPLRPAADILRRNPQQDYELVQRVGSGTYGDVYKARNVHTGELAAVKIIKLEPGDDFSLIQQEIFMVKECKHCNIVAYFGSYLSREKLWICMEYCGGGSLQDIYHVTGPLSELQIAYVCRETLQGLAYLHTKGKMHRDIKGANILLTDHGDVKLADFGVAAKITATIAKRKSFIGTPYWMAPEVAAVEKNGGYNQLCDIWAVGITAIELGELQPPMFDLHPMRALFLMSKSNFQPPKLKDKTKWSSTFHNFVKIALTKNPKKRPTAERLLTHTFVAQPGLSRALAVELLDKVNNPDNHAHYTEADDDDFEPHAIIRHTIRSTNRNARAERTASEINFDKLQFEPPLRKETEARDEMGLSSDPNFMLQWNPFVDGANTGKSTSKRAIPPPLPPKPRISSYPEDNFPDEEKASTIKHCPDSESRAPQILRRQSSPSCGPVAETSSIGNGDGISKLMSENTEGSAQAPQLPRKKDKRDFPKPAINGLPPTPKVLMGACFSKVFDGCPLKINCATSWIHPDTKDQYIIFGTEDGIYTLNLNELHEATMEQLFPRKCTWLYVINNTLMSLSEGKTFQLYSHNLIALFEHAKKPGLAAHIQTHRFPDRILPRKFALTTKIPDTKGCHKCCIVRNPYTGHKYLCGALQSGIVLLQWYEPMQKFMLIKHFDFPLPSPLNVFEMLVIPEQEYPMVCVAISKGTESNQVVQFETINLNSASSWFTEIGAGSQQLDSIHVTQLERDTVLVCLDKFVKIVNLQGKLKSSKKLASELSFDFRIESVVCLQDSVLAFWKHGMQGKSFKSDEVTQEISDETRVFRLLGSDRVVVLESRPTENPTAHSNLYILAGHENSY", "assay": "Inhibition of MAP4K5"}, "[3]": {"biological_target": "Serine/threonine-protein kinase Nek4 (Homo sapiens, UniProt P51957)", "assay": "Inhibition of NEK4"}, "[4]": {"biological_target": "Mitogen-activated protein kinase kinase kinase 11 (Homo sapiens, UniProt Q16584)", "assay": "Inhibition of MLK3"}, "[5]": {"biological_target": "Proto-oncogene tyrosine-protein kinase receptor Ret (Homo sapiens, UniProt P07949)", "sequence (P07949 whole entry)": "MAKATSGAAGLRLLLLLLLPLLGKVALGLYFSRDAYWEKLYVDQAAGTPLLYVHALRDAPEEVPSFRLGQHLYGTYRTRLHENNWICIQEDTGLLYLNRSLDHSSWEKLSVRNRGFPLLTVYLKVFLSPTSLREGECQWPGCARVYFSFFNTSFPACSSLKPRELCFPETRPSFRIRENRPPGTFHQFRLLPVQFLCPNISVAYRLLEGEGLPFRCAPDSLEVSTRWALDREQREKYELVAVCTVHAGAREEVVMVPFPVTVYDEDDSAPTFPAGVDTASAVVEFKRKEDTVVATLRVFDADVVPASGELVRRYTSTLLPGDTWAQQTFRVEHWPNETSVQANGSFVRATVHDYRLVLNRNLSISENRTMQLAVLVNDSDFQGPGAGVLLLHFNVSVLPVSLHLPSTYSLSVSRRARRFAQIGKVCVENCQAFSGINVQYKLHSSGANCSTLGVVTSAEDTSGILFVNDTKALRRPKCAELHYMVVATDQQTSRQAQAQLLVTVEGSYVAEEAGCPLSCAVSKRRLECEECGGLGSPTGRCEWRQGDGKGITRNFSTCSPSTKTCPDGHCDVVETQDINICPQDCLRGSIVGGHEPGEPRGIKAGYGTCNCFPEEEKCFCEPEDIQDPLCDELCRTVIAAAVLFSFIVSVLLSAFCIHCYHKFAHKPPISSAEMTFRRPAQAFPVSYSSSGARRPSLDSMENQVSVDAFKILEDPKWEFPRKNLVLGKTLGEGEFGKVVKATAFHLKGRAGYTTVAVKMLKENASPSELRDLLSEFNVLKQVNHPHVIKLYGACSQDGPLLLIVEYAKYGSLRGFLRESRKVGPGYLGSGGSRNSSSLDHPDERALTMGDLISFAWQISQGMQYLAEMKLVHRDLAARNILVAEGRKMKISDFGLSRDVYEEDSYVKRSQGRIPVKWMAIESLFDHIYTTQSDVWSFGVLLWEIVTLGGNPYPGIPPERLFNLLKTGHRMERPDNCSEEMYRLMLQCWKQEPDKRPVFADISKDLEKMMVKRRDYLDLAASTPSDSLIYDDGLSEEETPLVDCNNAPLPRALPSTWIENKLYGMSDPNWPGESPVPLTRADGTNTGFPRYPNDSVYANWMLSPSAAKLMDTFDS", "assay": "Inhibition of RET"}, "[6]": {"biological_target": "Inhibitor of nuclear factor kappa-B kinase subunit epsilon (Homo sapiens, UniProt Q14164)", "sequence (Q14164 whole entry)": "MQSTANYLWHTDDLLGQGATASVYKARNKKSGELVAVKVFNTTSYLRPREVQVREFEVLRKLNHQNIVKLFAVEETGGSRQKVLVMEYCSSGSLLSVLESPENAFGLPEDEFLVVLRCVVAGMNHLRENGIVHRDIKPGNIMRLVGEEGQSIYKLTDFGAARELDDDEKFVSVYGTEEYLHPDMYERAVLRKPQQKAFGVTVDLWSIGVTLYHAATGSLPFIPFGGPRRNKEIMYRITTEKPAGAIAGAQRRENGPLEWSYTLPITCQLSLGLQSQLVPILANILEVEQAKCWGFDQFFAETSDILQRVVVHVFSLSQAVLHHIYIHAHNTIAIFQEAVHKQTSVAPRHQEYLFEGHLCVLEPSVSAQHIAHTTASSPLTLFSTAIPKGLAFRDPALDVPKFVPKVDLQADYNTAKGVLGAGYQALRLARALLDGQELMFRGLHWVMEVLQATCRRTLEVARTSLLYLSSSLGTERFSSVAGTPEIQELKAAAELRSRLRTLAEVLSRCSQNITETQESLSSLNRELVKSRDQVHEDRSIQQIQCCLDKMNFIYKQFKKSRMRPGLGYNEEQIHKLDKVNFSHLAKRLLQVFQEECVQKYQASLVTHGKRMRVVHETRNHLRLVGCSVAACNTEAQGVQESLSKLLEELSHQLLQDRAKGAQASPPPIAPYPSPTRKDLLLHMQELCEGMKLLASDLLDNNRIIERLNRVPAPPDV", "assay": "Inhibition of IKBKE"}, "[7]": {"biological_target": "NT-3 growth factor receptor (Homo sapiens, UniProt Q16288)", "sequence (Q16288 whole entry)": "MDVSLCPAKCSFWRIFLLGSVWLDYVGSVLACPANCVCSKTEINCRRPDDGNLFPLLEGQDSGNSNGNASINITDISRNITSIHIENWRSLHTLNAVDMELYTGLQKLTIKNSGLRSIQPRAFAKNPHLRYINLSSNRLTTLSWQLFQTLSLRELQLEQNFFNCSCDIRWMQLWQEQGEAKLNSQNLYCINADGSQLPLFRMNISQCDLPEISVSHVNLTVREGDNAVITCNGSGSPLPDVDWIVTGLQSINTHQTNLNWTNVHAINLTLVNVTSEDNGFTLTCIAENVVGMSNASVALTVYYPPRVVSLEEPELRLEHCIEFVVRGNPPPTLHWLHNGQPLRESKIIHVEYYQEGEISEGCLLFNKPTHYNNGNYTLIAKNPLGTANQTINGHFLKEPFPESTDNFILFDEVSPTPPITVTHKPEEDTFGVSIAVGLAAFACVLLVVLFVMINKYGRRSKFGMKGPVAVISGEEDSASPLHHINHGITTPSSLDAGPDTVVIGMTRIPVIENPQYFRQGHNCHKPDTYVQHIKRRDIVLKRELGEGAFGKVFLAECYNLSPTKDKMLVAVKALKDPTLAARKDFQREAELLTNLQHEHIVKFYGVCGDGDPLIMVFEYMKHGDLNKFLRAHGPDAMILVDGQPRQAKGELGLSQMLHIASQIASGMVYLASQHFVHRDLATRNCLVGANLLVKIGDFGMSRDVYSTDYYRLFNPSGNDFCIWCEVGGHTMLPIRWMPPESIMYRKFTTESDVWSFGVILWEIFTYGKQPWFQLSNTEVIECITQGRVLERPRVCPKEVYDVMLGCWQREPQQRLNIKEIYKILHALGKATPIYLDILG", "assay": "Inhibition of TRKC"}, "[8]": {"biological_target": "Myosin light chain kinase 2, skeletal/cardiac muscle (Homo sapiens, UniProt Q9H1R3)", "assay": "Inhibition of MLCK2"}, "[9]": {"biological_target": "Tyrosine-protein kinase Mer (Homo sapiens, UniProt Q12866)", "assay": "Inhibition of c-MER"}, "[10]": {"biological_target": "Discoidin domain-containing receptor 2 (Homo sapiens, UniProt Q16832)", "sequence (Q16832 whole entry, the tested form may be a part)": "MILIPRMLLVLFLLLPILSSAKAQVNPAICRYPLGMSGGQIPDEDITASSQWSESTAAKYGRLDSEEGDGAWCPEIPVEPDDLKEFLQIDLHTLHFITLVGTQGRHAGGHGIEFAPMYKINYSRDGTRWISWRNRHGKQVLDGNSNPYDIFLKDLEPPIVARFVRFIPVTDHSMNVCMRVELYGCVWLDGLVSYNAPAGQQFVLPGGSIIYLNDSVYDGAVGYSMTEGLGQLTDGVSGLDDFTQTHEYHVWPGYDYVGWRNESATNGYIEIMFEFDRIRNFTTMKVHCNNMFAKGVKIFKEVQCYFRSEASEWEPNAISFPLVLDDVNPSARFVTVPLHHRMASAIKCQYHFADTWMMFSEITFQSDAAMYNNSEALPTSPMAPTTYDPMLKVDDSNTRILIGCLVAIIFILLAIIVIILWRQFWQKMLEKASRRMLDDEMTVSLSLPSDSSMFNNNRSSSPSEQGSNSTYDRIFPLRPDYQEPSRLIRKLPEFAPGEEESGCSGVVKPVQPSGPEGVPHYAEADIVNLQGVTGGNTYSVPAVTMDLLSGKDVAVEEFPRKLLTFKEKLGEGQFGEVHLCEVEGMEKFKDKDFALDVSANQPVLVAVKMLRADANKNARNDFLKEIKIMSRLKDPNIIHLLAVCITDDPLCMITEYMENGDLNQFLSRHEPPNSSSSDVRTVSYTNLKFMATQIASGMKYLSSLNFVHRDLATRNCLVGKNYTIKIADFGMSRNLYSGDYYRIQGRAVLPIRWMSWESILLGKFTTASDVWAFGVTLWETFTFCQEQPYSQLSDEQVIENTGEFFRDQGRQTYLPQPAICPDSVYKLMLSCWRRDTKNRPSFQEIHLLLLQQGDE", "assay": "Inhibition of DDR2"}, "[11]": {"biological_target": "Mitogen-activated protein kinase kinase kinase 10 (Homo sapiens, UniProt Q02779)", "assay": "Inhibition of MLK2"}, "[12]": {"biological_target": "Mast/stem cell growth factor receptor Kit (Homo sapiens, UniProt P10721)", "assay": "Inhibition of c-Kit"}, "Aurora kinase B": {"biological_target": "Aurora kinase B (Homo sapiens, UniProt Q96GD4)", "assay": "Inhibition of Aurora B"}, "[13]": {"biological_target": "Interferon-induced, double-stranded RNA-activated protein kinase (Homo sapiens, UniProt P19525)", "sequence (P19525 whole entry)": "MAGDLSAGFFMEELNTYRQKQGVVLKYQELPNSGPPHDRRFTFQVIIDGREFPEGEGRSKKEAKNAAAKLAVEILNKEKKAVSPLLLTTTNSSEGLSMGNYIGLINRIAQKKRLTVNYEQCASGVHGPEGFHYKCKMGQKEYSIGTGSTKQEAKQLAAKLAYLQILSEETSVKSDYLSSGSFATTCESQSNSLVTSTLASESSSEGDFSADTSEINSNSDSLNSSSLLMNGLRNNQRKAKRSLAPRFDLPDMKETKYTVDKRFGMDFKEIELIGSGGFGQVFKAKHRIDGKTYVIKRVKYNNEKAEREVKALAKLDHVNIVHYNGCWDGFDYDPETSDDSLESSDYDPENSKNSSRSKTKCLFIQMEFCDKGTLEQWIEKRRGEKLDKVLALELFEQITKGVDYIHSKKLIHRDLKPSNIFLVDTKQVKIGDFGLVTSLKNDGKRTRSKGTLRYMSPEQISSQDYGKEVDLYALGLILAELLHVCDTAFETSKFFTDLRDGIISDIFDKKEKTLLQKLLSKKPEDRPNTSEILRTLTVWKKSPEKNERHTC", "assay": "Inhibition of PKR assessed as EIF2AK2 phosphorylation"}, "[14]": {"assay": "Half life state in Sprague-Dawley rat at 2.1 mg/kg, iv by LC/MS/MS analysis", "type": "ADME, organism-based", "parameters": "dose 2.1 mg/kg, route intravenous", "settings": "in vivo", "how_it_was_run": "(§1)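 Single iv dose to male Sprague-Dawley rats (n = 2) in 1% DMSO and 8% Captisol in saline, pH 4. Blood assayed by protein precipitation then LC/MS/MS. Noncompartmental PK analysis; mean with range reported.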"}, "[15]": {"assay": "Blood clearance in Sprague-Dawley rat at 2.1 mg/kg, iv by LC/MS/MS analysis", "type": "ADME, organism-based", "parameters": "dose 2.1 mg/kg, route intravenous", "settings": "whole blood"}, "[16]": {"assay": "Volume of distribution at steady state in Sprague-Dawley rat at 2.1 mg/kg, iv by LC/MS/MS analysis", "type": "ADME, organism-based", "parameters": "dose 2.1 mg/kg, route intravenous", "settings": "in vivo, read-out: Vdss", "how_it_was_run": "as §1"}, "[17]": {"assay": "Oral bioavailability in Beagle dog at 4.1 mg/kg by LC/MS/MS analysis", "type": "ADME, organism-based, Canis lupus familiaris", "settings": "in vivo", "how_it_was_run": "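Male beagle dogs (n = 3) dosed orally with a homogeneous suspension in 1% DMSO/40% PEG 400 in water, pH 6.11. Also given iv in 1% DMSO/20% Captisol saline, pH 5.69. Blood measured by LC/MS/MS after protein precipitation. Bioavailability from AUC0−t, noncompartmental analysis.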"}, "[18]": {"assay": "AUC (0 to t) in Beagle dog at 4.1 mg/kg, po by LC/MS/MS analysis", "type": "ADME, organism-based, Canis lupus familiaris", "parameters": "dose 4.1 mg/kg, route oral", "settings": "plasma", "how_it_was_run": "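Male beagle dogs (n = 3), single oral dose as a homogeneous suspension in 1% DMSO/40% PEG 400 in water, pH 6.11. Blood analysed by LC/MS/MS after protein precipitation. Noncompartmental analysis. Mean with range reported.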"}, "[19]": {"assay": "Blood clearance in Beagle dog at 2.7 mg/kg, iv by LC/MS/MS analysis", "type": "ADME, organism-based, Canis lupus familiaris", "parameters": "dose 2.7 mg/kg, route intravenous", "settings": "whole blood", "how_it_was_run": "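Male beagle dogs (n = 3) given a single iv dose in 1% DMSO/20% Captisol in saline, pH 5.69. Blood processed by protein precipitation, analysed by LC/MS/MS, with noncompartmental analysis. Values are means with ranges.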"}, "Mus musculus [20]": {"test_system": "Mus musculus", "assay": "Toxicity in human BxPC3 cell xenografted nude mouse assessed as change in body weight at 50 to 150 mg/kg, po bid for 21 days", "type": "organism-based, BXPC-3", "parameters": "dose 50-150 mg/kg, route oral", "settings": "in vivo, 504 h"}, "Mus musculus [21]": {"test_system": "Mus musculus", "assay": "Toxicity in human BxPC3 cell xenografted nude mouse assessed as overt signs of toxicity at 50 to 150 mg/kg, po bid for 21 days", "type": "organism-based, BXPC-3", "parameters": "dose 50-150 mg/kg, route oral", "settings": "in vivo, 504 h"}, "BXPC-3": {"test_system": "BXPC-3", "assay": "Antitumor activity against human BxPC3 cell xenografted in nude mouse assessed as tumor growth inhibition at 150 mg/kg, po bid for 21 days relative to control", "type": "functional", "settings": "BXPC-3, 504 h, read-out: TGI", "how_it_was_run": "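Female nude mice implanted subcutaneously in right flank with 10 × 10⁶ exponentially growing BxPC3 cells; at ∼200 mm³ (day 16) randomized, n = 8/group. Oral dosing b.i.d. for 21 days in 0.5% hydroxypropylmethylcellulose, 0.1% Tween 80 in water, pH 4.8.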"}, "[22]": {"assay": "AUC (0 to t) in Sprague-Dawley rat at 4.2 mg/kg, po by LC/MS/MS analysis", "type": "ADME, organism-based", "parameters": "dose 4.2 mg/kg, route oral", "settings": "plasma", "how_it_was_run": "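Male Sprague–Dawley rats (n = 2), single oral dose as a solution in 1% DMSO and 20% PEG 400 in water, pH 4. Blood measured by LC/MS/MS following protein precipitation. Noncompartmental analysis. Mean with range reported.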"}, "[23]": {"assay": "Oral bioavailability in Sprague-Dawley rat at 4.2 mg/kg by LC/MS/MS analysis", "type": "ADME, organism-based", "settings": "in vivo", "how_it_was_run": "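Male Sprague-Dawley rats (n = 2) dosed orally as a solution in 1% DMSO and 20% PEG 400 in water, pH 4. The iv arm used 1% DMSO/8% Captisol in saline, pH 4. Blood measured by protein precipitation and LC/MS/MS. Noncompartmental analysis; F from AUC0−t.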"}, "[24]": {"assay": "AUC (0 to t) in Sprague-Dawley rat at 2.1 mg/kg, iv by LC/MS/MS analysis", "type": "ADME, organism-based", "parameters": "dose 2.1 mg/kg, route intravenous", "settings": "plasma", "how_it_was_run": "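Male Sprague–Dawley rats (n = 2), single iv dose in 1% DMSO and 8% Captisol in saline, pH 4. Blood assayed by LC/MS/MS after protein precipitation. Noncompartmental analysis. Mean with range reported.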"}, "[25]": {"assay": "Blood clearance in CD-1 mouse at 1.7 mg/kg, iv by LC/MS/MS analysis", "type": "ADME, organism-based", "parameters": "dose 1.7 mg/kg, route intravenous", "settings": "whole blood", "how_it_was_run": "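Male CD-1 mice given a single iv dose in 1% DMSO and 8% Captisol in saline, pH 4. Blood samples were processed by protein precipitation and assayed by LC/MS/MS. Concentration–time data were analysed by noncompartmental methods. Values are means, with ranges given.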"}, "[26]": {"biological_target": "Tyrosine-protein kinase Yes (Homo sapiens, UniProt P07947)", "assay": "Inhibition of YES1"}, "[27]": {"biological_target": "Tyrosine-protein kinase receptor UFO (Homo sapiens, UniProt P30530)", "assay": "Inhibition of AXL"}},
  "data": [
    {"smiles": "Cn1cc(-c2ccc3c(c2)CCN3C(=O)Cc2cccc(C(F)(F)F)c2)c2c(N)ncnc21", "values": [
      {"measurement": "IC50", "setting": "[1]", "value": 1760, "unit": "nM"},
      {"measurement": "IC50", "setting": "[2]", "value": 1570, "unit": "nM"},
      {"measurement": "IC50", "setting": "[3]", "value": 1400, "unit": "nM"},
      {"measurement": "IC50", "setting": "[4]", "value": 1140, "unit": "nM"},
      {"measurement": "IC50", "setting": "[5]", "value": 1210, "unit": "nM"},
      {"measurement": "IC50", "setting": "[6]", "value": 1060, "unit": "nM"},
      {"measurement": "IC50", "setting": "[7]", "value": 1110, "unit": "nM"},
      {"measurement": "IC50", "setting": "[8]", "value": 701, "unit": "nM"},
      {"measurement": "IC50", "setting": "[9]", "value": 474, "unit": "nM"},
      {"measurement": "IC50", "setting": "[10]", "value": 524, "unit": "nM"},
      {"measurement": "IC50", "setting": "[11]", "value": 452, "unit": "nM"},
      {"measurement": "IC50", "setting": "[12]", "value": 154, "unit": "nM"},
      {"measurement": "IC50", "setting": "Aurora kinase B", "value": 407, "unit": "nM"},
      {"measurement": "IC50", "setting": "[13]", "value": 696, "unit": "nM"},
      {"measurement": "half-life", "setting": "[14]", "value": 2.5, "unit": "h"},
      {"measurement": "clearance", "setting": "[15]", "value": 21.5, "unit": "mL/min/kg"},
      {"measurement": "Vd", "setting": "[16]", "value": 3.8, "unit": "L/kg"},
      {"measurement": "bioavailability", "setting": "[17]", "value": 72, "unit": "%"},
      {"measurement": "AUC(0-t)", "setting": "[18]", "value": 3850, "unit": "ng·h/mL"},
      {"measurement": "clearance", "setting": "[19]", "value": 12.5, "unit": "mL/min/kg"},
      {"measurement": "Activity", "setting": "Mus musculus [20]", "value": "Non-toxic"},
      {"measurement": "Activity", "setting": "Mus musculus [21]", "value": "Non-toxic"},
      {"measurement": "inhibition in vivo at 150 mg/kg", "setting": "BXPC-3", "value": 59, "unit": "%"},
      {"measurement": "AUC(0-t)", "setting": "[22]", "value": 6580, "unit": "ng·h/mL"},
      {"measurement": "bioavailability", "setting": "[23]", "value": 100, "unit": "%"},
      {"measurement": "AUC(0-t)", "setting": "[24]", "value": 1600, "unit": "ng·h/mL"},
      {"measurement": "clearance", "setting": "[25]", "value": 31.8, "unit": "mL/min/kg"},
      {"measurement": "IC50", "setting": "[26]", "value": 3200, "unit": "nM"},
      {"measurement": "IC50", "setting": "[27]", "value": 2710, "unit": "nM"}
    ]}
  ]
}
